Paper PMC3100537 (Biochemistry, 2011)
“And” between values parts separate entries of the source, which are not always exact repeats. Identical values can stand only once.

Assays:
[1] = Non-denaturing gradient gel electrophoresis; type: physicochemical; details: Native-PAGE 4–20% Tris-glycine gel; stock solutions 1 mg/ml PBS, pH 7.4; 3 μg per well
[2] = DMS cross-linking / SDS-PAGE of self-associated forms; type: physicochemical; details: 20-fold molar excess DMS, 3 h, 25 °C; SDS-PAGE 10–20% Tricine gel
Summary of the method: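 Peptide at various concentrations reacted with 20-fold molar excess dimethylsuberimidate for 3 h at 25°C, then quenched with 50 mM Tris-HCl. Mixed with SDS loading buffer, boiled 1 min, and run on 10–20% Tris-Tricine SDS-PAGE. Protein stain visualized cross-linked species, sized against 1.7–40 kDa markers.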

[3] = Gel-filtration chromatography; type: physicochemical
Summary of the method: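 Size-exclusion FPLC on Superdex 75 or Superdex Peptide columns equilibrated in PBS (10 mM phosphate, 150 mM NaCl, pH 7.4), run at 0.5 ml/min at room temperature. 0.2 ml of peptide stock (0.125 to 140 mg/ml; concentration set by A280) injected, with elution read at 280 or 215 nm. Columns calibrated with molecular weight standards. Stocks also run after 2 years' sterile storage at 4°C or 24 h at 37°C.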

[4] = Small angle X-ray scattering; type: physicochemical
Summary of the method: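 Concentration-scaled intensity at q = 0 converted to mass by calibration against lysozyme, xylanase and BSA. Ab initio shape from ten averaged modelling runs. Two independent peptide preparations measured.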

[5] = test system: J774 mouse macrophages; details: lipid-free peptide; cited from earlier work
[6] = Circular dichroism spectroscopy, secondary structure; type: physicochemical
Summary of the method: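 Lipid-free peptide in 10 mM sodium phosphate, pH 7.4, at 25°C; 2 mg/ml stock diluted in the same buffer to 6–310 μM (18–1000 μg/ml). Four scans at 20 nm/min averaged per concentration. α-Helicity derived from molar ellipticity at 222 nm; [θ]222/[θ]208 ratio plotted against concentration. For TFE, 0.2 mg/ml peptide held ±50% TFE for 30 min at 25°C before scanning (n=3).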

[7] = physchem; details: pH 7.4, aqueous buffer

| concentration range of dissociation of the tetrameric assembly to monomers [2] [mg/ml] | gel-filtration profile after prolonged storage ([3]; 2 years in PBS at 4 °C under sterile conditions, data not shown) | concentration at which monomeric ATI-5261 predominated ([3]; FPLC (Superdex 75 and Peptide columns) and SDS-PAGE/DMS cross-linking) [ng/mL] | concentration at which peptide monomers were predominant ([3]; FPLC, allowing for ~10-fold dilution on the columns, PBS pH 7.4) [ng/mL] | MW of the peptide assembly by FPLC ([3]; Superdex Peptide 10/300 GL column, 1 mg peptide/ml, PBS, A215, calibrated with (Gly)6, aprotinin, ribonuclease A) [kDa] | gel-filtration profile after incubation at 37 °C ([3]; incubation at 37 °C for 24 h, data not shown) | SAXS MW relative to monomeric weight of the peptide (3230 Da) ([4]; 2–8 mg/ml PBS pH 7.4) | aggregation detected from X-ray intensity profiles ([4]; peptide at 2–8 mg/ml PBS) | α-helical content, extensively diluted sample ([6]; 6 μM, i.e. 18 μg/ml, 10 mM phosphate buffer pH 7.4, 25 °C) [%] | α-helical content with 50% TFE compared to controls with no TFE ([6]; 0.2 mg/ml, 10 mM phosphate pH 7.4, 30 min TFE at 25 °C, n=3) | 222/208 ellipticity ratio ([6]; 50% TFE) | α-helical content ([6]; lipid-free peptide, 10 mM phosphate buffer pH 7.4, 25 °C, 0.2 mg/ml (62 μM), from molar ellipticity at 222 nm, mean ± SD, n=4) [%] | solubility [7] [µg/mL] | α-helical content, presence of 50% TFE ([6]; 0.2 mg/ml, 50% TFE) [%] | α-helical content, absence of TFE ([6]; 0.2 mg/ml, no TFE) [%] | Substance | migration form on non-denaturing gel (aggregation) [1] | concentration of saturation in cholesterol efflux [5] [µg/mL] |
| --- | --- | --- | --- | --- | --- | --- | --- | --- | --- | --- | --- | --- | --- | --- | --- | --- | --- |
| 0.5 to 0.025 | not altered | ≤ 25000 | < 25000 | 12.8 | not altered | ~4 times and 4.1 times | Little or no aggregation | 82.6 | remained unchanged | < 1 | 74.1±6.8 | – | – | – | Ac-EVRSKLEEWFAAFREFAEEFLARLKS-NH2 [ATI-5261] | low molecular weight (LMW) band | 3 |
| – | – | – | – | – | – | – | – | – | – | – | – | ~1000 | 49 | 28 | Ac-DWFKAFYDKVAEKFKEAF-NH2 [peptide 4F, reference compound] | aggregated as high molecular weight (HMW) species | – |
